In the library only some 3.6% were active in any assay of this set; here they are far more common.
SR-BI DiI inh = inhibitors of mouse SR-BI mediated HDL lipid uptake; ldlA[mSR-BI] CHO cells, DiI-HDL uptake fluorescence, 3 h; 0.96% of 320,000 active; inhibition, % at 12.5 µM; Q61009;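 active means mean replicate inhibition of at least 70% and a set share of replicates each scoring 70 or more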
Target sequence (Q61009 whole entry, looked up): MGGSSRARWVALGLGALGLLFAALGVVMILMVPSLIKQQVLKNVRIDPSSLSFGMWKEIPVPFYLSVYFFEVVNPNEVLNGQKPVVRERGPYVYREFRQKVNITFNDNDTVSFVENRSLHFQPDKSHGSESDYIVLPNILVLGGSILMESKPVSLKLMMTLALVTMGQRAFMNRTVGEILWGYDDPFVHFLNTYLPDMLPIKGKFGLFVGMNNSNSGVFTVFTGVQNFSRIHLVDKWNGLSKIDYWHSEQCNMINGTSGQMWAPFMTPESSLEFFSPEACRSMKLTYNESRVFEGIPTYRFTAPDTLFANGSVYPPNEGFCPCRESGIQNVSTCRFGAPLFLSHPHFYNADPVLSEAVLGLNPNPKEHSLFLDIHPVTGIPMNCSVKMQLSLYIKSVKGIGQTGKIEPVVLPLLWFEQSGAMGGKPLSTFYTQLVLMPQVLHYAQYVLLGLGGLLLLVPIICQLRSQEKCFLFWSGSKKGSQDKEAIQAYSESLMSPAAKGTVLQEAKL
MITF act = activators of MITF-driven TRPM1 promoter activity in SK-MEL-5 cells. 0.75% of 300,000 active. activation, % at 12.5 µM. SK-MEL-5 TRPM1-promoter luciferase, 24 h; % of positive control, neutral wells = 0;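 active means mean activation of at least 80% with every replicate also reaching 80%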
HSF1 activator = increases HSF-1 driven luciferase reporter signal; NIH3T3-HGL HSF-1 luciferase reporter, MG132, 8 h; 100% = twice DMSO control signal; activation, % at 9 µM; 1.7% of 300,000 active; AID 504408;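 active means mean replicate activation of at least 50% with a set share of replicates each reaching 50%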
Wnt act = Wnt/beta-catenin pathway activation. Wnt/beta-catenin reporter cell assay, activator, plate reader. activation, % at 9.35 µM. 1.2% of 300,000 active; in the data active means activation above about 30%, passing the limit was not always enough
SR-BI DiI-HDL act = enhances SR-BI lipid uptake from DiI-HDL | CHO ldlA[mSR-BI] cells, DiI-HDL uptake fluorescence, 3 h; 100 = double the neutral-control signal | 0.096% of 320,000 active | activation, % at 12.5 µM;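 active means mean replicate activation of at least 60% and every replicate at or above 60%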
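Test system: SR-BI-overexpressing, LDLR-lacking CHO cells; Also added: labelled HDL, 10 µg/mL; Measured by: bottom-read cell fluorescence after medium removal, ex 550/em 595 nm; Timing: 3 h uptake period with compound, 37 °C; Buffer or medium: F12, 0.5% BSA, 25 mM HEPES; Doses: single compound concentration, delivered by pin transfer.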
Large screens that a line does not name were inactive.

COc1ccc(NC(C)=O)cc1S(=O)(=O)NCc1ccc2c(c1)OCO2	none (no result: SR-BI DiI inh, MITF act, HSF1 activator, SR-BI DiI-HDL act)
N/C(=N\N=C\c1ccc(O)cc1)c1nonc1N	Wnt act 49.4
O=C(CSC1=N/C(=C/c2ccco2)C(=O)N1c1ccc(OC(F)F)cc1)NC1CCS(=O)(=O)C1 (configuration not stated)	HSF1 activator 63.7
CC(C)c1ccc(C(C(C(=O)c2ccccc2)N2CCOCC2)N2CCOCC2)cc1 (configuration not stated)	none (no result: HSF1 activator)
COC(=O)c1sccc1NC(=O)/C=C/c1ccc(Cl)cc1	HSF1 activator 76
CC(=O)N1CCN(c2ccc(N3CCN(C(C)=O)[C@@H](C)C3)c(C)c2)[C@@H](C)C1	none (no result: SR-BI DiI inh, MITF act, HSF1 activator, SR-BI DiI-HDL act)
Cc1cc(C(=O)N2CCC2(C)C(=O)NS(=O)(=O)c2cccc(OC(F)F)c2)nn1C (configuration not stated)	none (no result: SR-BI DiI inh, MITF act, HSF1 activator, SR-BI DiI-HDL act)
O=S1(=O)N=C(c2ccccc2)C=C(c2ccccc2)N1	none (no result: HSF1 activator)
COc1cccc(NC(=O)c2cc3ccccc3oc2=O)c1	HSF1 activator inconclusive (no result: MITF act)
COC(=O)[C@]12C[C@H](CC(=O)N3CCCCC3)C(=O)N(CCC3=CCCCC3)C1=C[C@H](C(C)(C)C)O[C@@H]2C	none (no result: SR-BI DiI inh, MITF act, HSF1 activator, SR-BI DiI-HDL act)
CCNC(=S)Nc1ccc2c(c1)c(=O)n(C)n2-c1ccc(C(C)(C)C)cc1	none (no result: SR-BI DiI inh, MITF act, HSF1 activator, SR-BI DiI-HDL act)
CC1CN(C(=S)NC(=O)C2CCCCC2)CC(C)O1 (configuration not stated)	HSF1 activator 52
CCN(CCn1cccn1)C(=O)c1cc(COc2cc(C)ccc2C)on1	HSF1 activator 59.4, Wnt act inconclusive
Cc1ccc(-n2c(C)cc(/C=C3\SC(=O)NC3=O)c2C)cc1	HSF1 activator 61.0
COc1ccc(N=Nc2ccc(CO)cc2)cc1	HSF1 activator 72 (no result: MITF act)
C(=N\Nc1ccccc1)/c1ccc(N2CCOCC2)cc1	MITF act 109 (no result: Wnt act)
O=C(NCc1ccco1)c1cc2nc(-c3ccc4c(c3)OCO4)cc(C(F)(F)F)n2n1	SR-BI DiI inh 72 (no result: MITF act, Wnt act)
CC(=O)Nc1ccc(NC(=O)c2cc(-c3ccc(C)c(C)c3O)n[nH]2)cc1	SR-BI DiI inh 73
COc1ccc(C(=O)NN/C(C)=C/C(=O)c2ccccc2)cc1	none (no result: MITF act)
O=C1CCCCc2sc(Br)c([N+](=O)[O-])c2N1	HSF1 activator 132
CC[C@H]1C(=O)[C@@H](Cc2ccccc2)[C@@H]2CCN3C(=O)CCC[C@H]1[C@H]23	none (no result: HSF1 activator)
Cc1ccccc1OCc1nnc2c3cnn(C)c3ncn12	MITF act 89.5 (no result: Wnt act)
O=C1NC(=S)NC1(c1ccccc1)c1ccccc1	none (no result: HSF1 activator)
COc1ccc(CN2C(=O)CN(S(C)(=O)=O)CC2(C)C(=O)NCc2ccccc2)cc1OC (configuration not stated)	none (no result: SR-BI DiI inh, MITF act, HSF1 activator, SR-BI DiI-HDL act)
Oc1ccccc1C=NN=Cc1c(O)ccc2ccccc12	Wnt act 48
CC(=O)Nc1ccc(NC(=O)c2ccc(COc3ccc4c(C)cc(=O)oc4c3)cc2)cc1	none (no result: SR-BI DiI inh, MITF act, Wnt act, SR-BI DiI-HDL act)
CN(C)/C=N/c1cnc(C(=O)c2ccc(Cl)cc2)n1C	MITF act inconclusive, HSF1 activator 62.2 (no result: Wnt act)
CCOc1ccc(-c2cc(C(=O)Nc3cc(OC)c(OC)c(OC)c3)[nH]n2)c(C)c1	none (no result: SR-BI DiI inh, MITF act, HSF1 activator, SR-BI DiI-HDL act)
Brc1ccsc1/C=N/Nc1ccccc1	Wnt act 41 (no result: MITF act)
Oc1ccc(/C=N/Nc2ncc(Br)cn2)c(O)c1	HSF1 activator 79.1 (no result: Wnt act)
O=C(COc1ccc2ccc(=O)oc2c1)Nc1cccc(S(=O)(=O)N2CCCCC2)c1	none (no result: HSF1 activator)
Cc1cc2cc(CN(CCN(C)C)C(=S)NCc3ccco3)c(=O)[nH]c2cc1C	none
Cc1ccc(C(=O)CSc2nnc(C3CC3)n2C2CC2)s1	none (no result: MITF act, HSF1 activator)
COc1ccc(OCc2cc(C(=O)NC3CCOC(C)(C)C3)no2)c2ccccc12 (configuration not stated)	HSF1 activator 93
COc1ccc(Cl)cc1CC1(C)C(=O)Nc2c(Cl)cccc21 (configuration not stated)	none (no result: SR-BI DiI inh, MITF act, HSF1 activator, SR-BI DiI-HDL act)
O=C(c1cc(COc2ccc(F)cc2F)on1)N1CC2C[C@@H]3CC1C[C@H](C2)C3	MITF act inconclusive

Screens deposited in PubChem BioAssay by Broad Institute.
